According to ChEMBL document CHEMBL1139834, “Synthesis and structure-activity relationships of new benzodioxinic lactones as potential anticancer drugs” (J Med Chem, 2007):
Active and inactive are the calls of the source. The calls are words filed in the database; no cut-off is given here.

How the values were obtained:
MDA-MB-435 = test: Antitumor activity against human MDA-MB-435 cell line; assay type: functional
In short: (§1)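 Human tumour cell line panel. GI50 is the concentration giving 50% growth inhibition, averaged over at least two determinations. LC50 is the concentration killing 50% of cells in a […] assay.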

L1210 [1] = test: Cell cycle arrest in mouse L1210 cell line by accumulation at 8N phase at 5 uM after 24 hrs; assay type: functional
In short: (§2)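 L1210 cells in RPMI 1640 with 2 mM L-glutamine, penicillin, streptomycin and 20% heat-inactivated horse serum, 5% CO2, 37 °C, exposed to several drug concentrations. Cells fixed in 70% ethanol, washed, stained 30 min at room temperature with propidium iodide plus RNAse in PBS, then flow cytometry. Read-out is percentage of cells in each cycle phase after 24 h exposure.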

SF-295 = test: Antitumor activity against human SF295 cell line; assay type: functional; in short: as §1
RPMI-8226 = test: Antitumor activity against human RPMI8226 cell line; assay type: functional; in short: as §1
SK-MEL-5 = test: Antitumor activity against human SKMEL5 cell line; assay type: functional; in short: as §1
NCI-H322M = test: Antitumor activity against human NCI-H322M cell line; assay type: functional; in short: as §1
DU-145 = test: Antitumor activity against human DU145 cell line; assay type: functional; in short: as §1
HCC 2998 = test: Antitumor activity against human HCC2998 cell line; assay type: functional; settings: read-out: LC50 (the source's name); in short: as §1
PC-3 = test: Antitumor activity against human PC3 cell line; assay type: functional; in short: as §1
HT-29 [2] = test: Antitumor activity against human HT29 cell line; assay type: functional
OVCAR-4 = test: Antitumor activity against human OVCAR4 cell line; assay type: functional; in short: as §1
CAKI-1 = test: Antitumor activity against human CAKI1 cell line; assay type: functional; in short: as §1
ACHN = test: Antitumor activity against human ACHN cell line; assay type: functional; in short: as §1
U-251 = test: Antitumor activity against human U251 cell line; assay type: functional
In short: (§3)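 Human tumour cell lines from a selected panel. GI50 is the concentration giving 50% growth inhibition, averaged from at least two determinations. LC50 is the concentration killing 50% of cells in a […] assay.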

[3] = Effect on DNA sequence recognition assessed by DNase I footprinting assay; assay type: functional
L1210 [4] = test: Cell cycle arrest in mouse L1210 cell line by accumulation at G2/M phase at 5 uM after 24 hrs; assay type: functional; in short: as §2
HOP-62 = test: Antitumor activity against human HOP62 cell line; assay type: functional; in short: as §1
SR = test: Antitumor activity against human SR cell line; assay type: functional; in short: as §3
786-0 = test: Antitumor activity against human 7860 cell line; assay type: functional; in short: as §1
Homo sapiens = species on record: Homo sapiens; test: Inhibition of topoisomerase 2 assessed by DNA cleavage complex formation assay
In short: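 Cleavage complex formed on pYRG plasmid DNA by human topoisomerase II purified from placenta. Linear DNA product quantified by densitometry relative to ellipticine.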

A549 = test: Antitumor activity against human A549 cell line; assay type: functional; in short: as §1
MOLT-4 = test: Antitumor activity against human MOLT4 cell line; assay type: functional; in short: as §1
SN12C = test: Antitumor activity against human SN12C cell line; assay type: functional; in short: as §1
NCI/ADR-RES = test: Antitumor activity against human NCI/ADRRES cell line; assay type: functional; in short: as §1
HCT-15 = test: Antitumor activity against human HCT15 cell line; assay type: functional; in short: as §1
NCI-H460 = test: Antitumor activity against human NCI-H460 cell line; assay type: functional; in short: as §1
HT-29 [5] = test: Cytotoxicity against human HT29 cell line; assay type: cell-based
In short: (§4)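 Cells grown at 37 °C under 5% CO2 in medium with 2 mM L-glutamine, penicillin, streptomycin and 20% heat-inactivated horse serum. Drug in DMSO (0.5% final) added to exponentially growing cells seeded at 0.8 × 10^5 cells/mL. Coulter counting in quadruplicate at 48 h (L1210) or 96 h (HT-29). IC50 from probit of % growth inhibition versus log dose; four independent runs in triplicate.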

MDA-N = test: Antitumor activity against human MDA-N cell line; assay type: functional; in short: as §1
COLO 205 = test: Antitumor activity against human Colo205 cell line; assay type: functional; in short: as §1
UACC-62 = test: Antitumor activity against human UACC62 cell line; assay type: functional; in short: as §3
UACC-257 = test: Antitumor activity against human UACC257 cell line; assay type: functional; in short: as §3
NCI-H23 = test: Antitumor activity against human NCI-H23 cell line; assay type: functional; in short: as §1
OVCAR-3 = test: Antitumor activity against human OVCAR-3 cell line; assay type: functional; in short: as §1
SNB-19 = test: Antitumor activity against human SNB19 cell line; assay type: functional; in short: as §1
SF-268 = test: Antitumor activity against human SF268 cell line; assay type: functional; in short: as §1
SF-539 = test: Antitumor activity against human SF539 cell line; assay type: functional; in short: as §1
TK-10 = test: Antitumor activity against human TK10 cell line; assay type: functional; in short: as §3
MCF7 = test: Antitumor activity against human MCF7 cell line; assay type: functional; in short: as §1
SK-MEL-2 = test: Antitumor activity against human SKMEL2 cell line; assay type: functional; in short: as §1
NCI-H522 = test: Antitumor activity against human NCI-H522 cell line; assay type: functional; in short: as §1
BT-549 = test: Antitumor activity against human BT549 cell line; assay type: functional; in short: as §1
KM12 = test: Antitumor activity against human KM12 cell line; assay type: functional; in short: as §1
HL-60 = test: Antitumor activity against human HL60 cell line; assay type: functional; in short: as §1
SK-MEL-28 = test: Antitumor activity against human SKMEL28 cell line; assay type: functional; in short: as §1
L1210 [6] = test: Cytotoxicity against mouse L1210 cell line; assay type: cell-based; settings: Mus musculus, L1210; in short: as §4
MDA-MB-231 = test: Antitumor activity against human MDA-MB-231 cell line; assay type: functional; in short: as §1
LOX IMVI = test: Antitumor activity against human LOX IMVI cell line; assay type: functional; in short: as §1
[7] = read-out: LC50 (the source's name)

CCCCc1c2c(c(C)c3c1C(=O)OC3)Oc1ccccc1O2
GI50 (MDA-MB-435): 158 nM
CC50 (MDA-MB-435; [7]): 40 µM
Activity (L1210 [1]): 67%
GI50 (SF-295): 447 nM
CC50 (SF-295; [7]): 100 µM
GI50 (RPMI-8226): 759 nM
CC50 (RPMI-8226; [7]): 100 µM
GI50 (SK-MEL-5): 427 nM
CC50 (SK-MEL-5; [7]): 100 µM
GI50 (NCI-H322M): 933 nM
CC50 (NCI-H322M; [7]): 100 µM
GI50 (DU-145): 1820 nM
CC50 (DU-145; [7]): 100 µM
CC50 (HCC 2998): 40 µM
GI50 (PC-3): 437 nM
CC50 (PC-3; [7]): 100 µM
GI50 (HT-29 [2]): 331 nM
CC50 (HT-29 [2]; [7]): 100 µM
GI50 (OVCAR-4): 1950 nM
CC50 (OVCAR-4; [7]): 100 µM
GI50 (CAKI-1): 26.3 µM
CC50 (CAKI-1; [7]): 100 µM
GI50 (ACHN): 3.72 µM
CC50 (ACHN; [7]): 100 µM
GI50 (U-251): 525 nM
CC50 (U-251; [7]): 40 µM
Activity [3]: inactive
Activity (L1210 [4]): 67%
GI50 (HOP-62): 1450 nM
CC50 (HOP-62; [7]): 100 µM
GI50 (SR): 132 nM
CC50 (SR; [7]): 100 µM
GI50 (786-0): 562 nM
CC50 (786-0; [7]): 50 µM
Activity (Homo sapiens): inactive
GI50 (A549): 603 nM
CC50 (A549; [7]): 70 µM
GI50 (MOLT-4): 447 nM
CC50 (MOLT-4; [7]): 100 µM
GI50 (SN12C): 1260 nM
CC50 (SN12C; [7]): 100 µM
GI50 (NCI/ADR-RES): 437 nM
CC50 (NCI/ADR-RES; [7]): 100 µM
GI50 (HCT-15): 589 nM
CC50 (HCT-15; [7]): 100 µM
GI50 (NCI-H460): 372 nM
CC50 (NCI-H460; [7]): 100 µM
IC50 (HT-29 [5]): 580 nM
GI50 (MDA-N): 117 nM
CC50 (MDA-N; [7]): 60 µM
GI50 (COLO 205): 741 nM
CC50 (COLO 205; [7]): 100 µM
GI50 (UACC-62): 490 nM
CC50 (UACC-62; [7]): 100 µM
GI50 (UACC-257): 302 nM
CC50 (UACC-257; [7]): 100 µM
GI50 (NCI-H23): 2630 nM
CC50 (NCI-H23; [7]): 100 µM
GI50 (OVCAR-3): 525 nM
CC50 (OVCAR-3; [7]): 100 µM
GI50 (SNB-19): 589 nM
CC50 (SNB-19; [7]): 100 µM
GI50 (SF-268): 977 nM
CC50 (SF-268; [7]): 100 µM
GI50 (SF-539): 339 nM
CC50 (SF-539; [7]): 10 µM
GI50 (TK-10): 1510 nM
CC50 (TK-10; [7]): 100 µM
GI50 (MCF7): 1230 nM
CC50 (MCF7; [7]): 100 µM
GI50 (SK-MEL-2): 363 nM
CC50 (SK-MEL-2; [7]): 100 µM
GI50 (NCI-H522): 234 nM
CC50 (NCI-H522; [7]): 100 µM
GI50 (BT-549): 21.4 µM
CC50 (BT-549; [7]): 100 µM
GI50 (KM12): 490 nM
CC50 (KM12; [7]): 100 µM
GI50 (HL-60): 245 nM
CC50 (HL-60; [7]): 100 µM
GI50 (SK-MEL-28): 39.8 µM
CC50 (SK-MEL-28; [7]): 100 µM
IC50 (L1210 [6]): 2400 nM
GI50 (MDA-MB-231): 2340 nM
CC50 (MDA-MB-231; [7]): 100 µM
GI50 (LOX IMVI): 1230 nM
CC50 (LOX IMVI; [7]): 100 µM
